Measurements published in ChEMBL document CHEMBL1138914, “Design, synthesis, and structure-activity relationships of novel 2-substituted pyrazinoylguanidine epithelial sodium channel blockers: drugs for cystic fibrosis and chronic bronchitis” (J Med Chem, 2006).

System: Epithelial cell
Experiment: Recovery of short-circuit current in dog primary bronchial epithelial cells
Type: functional, Canis lupus familiaris
Summary of the method: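 Canine primary bronchial epithelial monolayers in modified Ussing chambers, KRB pH 7.4, 37 °C, voltage clamped to 0 mV. After a full apical concentration-effect series, the mucosal bath was replaced with KRB three consecutive times. Short-circuit current was read 3 min after the third wash and expressed as percent of starting (basal) current.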

Structure (SMILES)	Activity
N/C(=N\C(=O)c1nc(Cl)c(N)nc1N)NCCCCCCc1ccccc1	12%
N/C(=N\C(=O)c1nc(Cl)c(N)nc1N)NCCCCc1ccccc1OCCO	21%
N/C(=N\C(=O)c1nc(Cl)c(N)nc1N)NCCCCc1ccc(OCC(=O)O)cc1	79%
COc1ccc(CCCCC/N=C(\N)NC(=O)c2nc(Cl)c(N)nc2N)cc1	5.5%
N/C(=N\C(=O)c1nc(Cl)c(N)nc1N)NCCCCc1ccc(OC[C@H](O)CO)cc1	25%
N/C(=N\C(=O)c1nc(Cl)c(N)nc1N)NCCCCc1ccccc1	16%
N/C(=N\C(=O)c1nc(Cl)c(N)nc1N)NCCc1ccc(O)cc1	65%
N/C(=N\C(=O)c1nc(Cl)c(N)nc1N)NCCCCCCCCc1ccccc1	12%
N/C(=N\C(=O)c1nc(Cl)c(N)nc1N)NCCCCc1ccc(O)cc1	24%
CCCCCC/N=C(\N)NC(=O)c1nc(Cl)c(N)nc1N	24%
COc1ccc(CCC/N=C(\N)NC(=O)c2nc(Cl)c(N)nc2N)cc1	57%
CCCCCCCC/N=C(\N)NC(=O)c1nc(Cl)c(N)nc1N	7%
N/C(=N\C(=O)c1nc(Cl)c(N)nc1N)NCCCCc1ccc(O)c(O)c1	45%
N/C(=N\C(=O)c1nc(Cl)c(N)nc1N)NCCCCc1ccc(OCCO)cc1	29%
N/C(=N\C(=O)c1nc(Cl)c(N)nc1N)NCCCCCc1ccc(O)cc1	29%
N=C(NC(=O)c1nc(Cl)c(N)nc1N)Nc1ccccc1	15%
N/C(=N\C(=O)c1nc(Cl)c(N)nc1N)NCCCCc1cccc(OCCO)c1	30%
N/C(=N\C(=O)c1nc(Cl)c(N)nc1N)NCCc1ccccc1	21%
N/C(=N\C(=O)c1nc(Cl)c(N)nc1N)NCCCCc1ccccc1OCC(O)CO (configuration not stated)	63%
N/C(=N\C(=O)c1nc(Cl)c(N)nc1N)NCCCc1ccccc1	23%
COc1ccc(COCC/N=C(\N)NC(=O)c2nc(Cl)c(N)nc2N)cc1	72%

Structure (SMILES)	Activity
N/C(=N\C(=O)c1nc(Cl)c(N)nc1N)NCCCc1ccc(O)cc1	65%
N/C(=N\C(=O)c1nc(Cl)c(N)nc1N)NCCCOc1ccc(O)cc1	73%
N/C(=N\C(=O)c1nc(Cl)c(N)nc1N)NCCCCc1ccc(N)cc1	36%
N/C(=N\C(=O)c1nc(Cl)c(N)nc1N)NCCCCc1ccc(OCCCO)cc1	17%
N/C(=N\C(=O)c1nc(Cl)c(N)nc1N)NCCCCc1ccc(OC[C@@H](O)CO)cc1	18%
N/C(=N\C(=O)c1nc(Cl)c(N)nc1N)NCCCCc1cccc(OCC(O)CO)c1 (configuration not stated)	37%
N/C(=N\C(=O)c1nc(Cl)c(N)nc1N)NCCCCc1ccc(C(=O)O)cc1	65%
COc1ccc(OCCC/N=C(\N)NC(=O)c2nc(Cl)c(N)nc2N)cc1	25%
N/C(=N\C(=O)c1nc(Cl)c(N)nc1N)NCCCCc1ccc(CO)cc1	20%
N/C(=N\C(=O)c1nc(Cl)c(N)nc1N)NCCCCCc1ccccc1	6%
N/C(=N\C(=O)c1nc(Cl)c(N)nc1N)NCCO	77%
COc1ccc(CCCC/N=C(\N)NC(=O)c2nc(Cl)c(N)nc2N)cc1	19%
N/C(=N\C(=O)c1nc(Cl)c(N)nc1N)NCCCCc1ccccc1O	11%
N/C(=N\C(=O)c1nc(Cl)c(N)nc1N)NCCCCc1ccc(OCCC(=O)O)cc1	65%
COC(=O)c1ccc(CCCC/N=C(\N)NC(=O)c2nc(Cl)c(N)nc2N)cc1	13%
N/C(=N\C(=O)c1nc(Cl)c(N)nc1N)NCCCCc1cccc(O)c1	14%
N/C(=N\C(=O)c1nc(Cl)c(N)nc1N)NCCCCc1ccc(OC2O[C@H](C(=O)O)[C@@H](O)[C@H](O)[C@H]2O)cc1 (some centres not stated)	86%
N/C(=N\C(=O)c1nc(Cl)c(N)nc1N)NCCCCc1ccc(OS(=O)(=O)O)cc1	53%
N/C(=N\C(=O)c1nc(Cl)c(N)nc1N)NCCCCc1ccc(OCC(O)CO)cc1 (configuration not stated) [552-02 FREE BASE]	20%
N=C(N)NC(=O)c1nc(Cl)c(N)nc1N [AMILORIDE]	96%
N/C(=N\C(=O)c1nc(Cl)c(N)nc1N)NCc1ccccc1 [BENZAMIL]	47%
